Measurements reported in PMC5767125 (Journal of medicinal chemistry, 2017).

How the values were obtained:
D3R = D3R (Homo sapiens, UniProt P35462); assay: Inhibition of forskolin-dependent stimulation of adenylyl cyclase; type: cell-based; details: compound at 10x the Ki value; efficacy relative to full agonist Quinpirole
How it was run: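 Test compound at 10x its Ki, assessed for inhibiting forskolin-dependent adenylyl cyclase stimulation. Output is mean percent efficacy ± SEM relative to the full agonist quinpirole.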

5-HT2A receptor = 5-HT2A receptor (Homo sapiens, UniProt P28223); assay: 5-HT2A receptor binding; details: data not shown; comparable to those at 5-HT1AR
5-HT2A receptor, sequence (P28223 whole entry): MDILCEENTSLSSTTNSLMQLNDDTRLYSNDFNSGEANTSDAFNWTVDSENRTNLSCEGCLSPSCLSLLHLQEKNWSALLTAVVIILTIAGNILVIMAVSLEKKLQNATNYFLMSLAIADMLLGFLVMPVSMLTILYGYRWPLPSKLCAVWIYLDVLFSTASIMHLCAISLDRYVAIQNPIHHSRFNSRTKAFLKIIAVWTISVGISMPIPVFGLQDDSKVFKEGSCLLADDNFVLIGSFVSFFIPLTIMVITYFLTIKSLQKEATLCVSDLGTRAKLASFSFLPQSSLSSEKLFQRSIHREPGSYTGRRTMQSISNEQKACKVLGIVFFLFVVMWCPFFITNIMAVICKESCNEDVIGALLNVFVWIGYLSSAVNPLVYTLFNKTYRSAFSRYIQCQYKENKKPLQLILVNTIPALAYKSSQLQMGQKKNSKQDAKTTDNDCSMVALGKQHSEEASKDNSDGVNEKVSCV

5-HT2c receptor = target: T1, 5-HT2c receptor (Homo sapiens, UniProt P28335); assay: 5-HT2c receptor binding; details: data not shown; comparable to those at 5-HT1AR
T1 sequence (P28335 33-458): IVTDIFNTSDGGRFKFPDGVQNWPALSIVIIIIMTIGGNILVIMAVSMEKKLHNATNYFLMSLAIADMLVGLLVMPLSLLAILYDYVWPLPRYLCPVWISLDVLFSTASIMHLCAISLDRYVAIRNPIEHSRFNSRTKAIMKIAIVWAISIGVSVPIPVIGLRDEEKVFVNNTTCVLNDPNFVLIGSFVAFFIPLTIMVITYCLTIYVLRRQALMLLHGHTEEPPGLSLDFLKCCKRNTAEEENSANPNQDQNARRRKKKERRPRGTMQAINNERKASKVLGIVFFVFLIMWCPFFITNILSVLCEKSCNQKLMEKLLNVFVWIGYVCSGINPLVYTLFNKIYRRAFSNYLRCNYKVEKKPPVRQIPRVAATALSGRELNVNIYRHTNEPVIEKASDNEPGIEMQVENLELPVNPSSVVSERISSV

D3R, sequence (P35462 whole entry): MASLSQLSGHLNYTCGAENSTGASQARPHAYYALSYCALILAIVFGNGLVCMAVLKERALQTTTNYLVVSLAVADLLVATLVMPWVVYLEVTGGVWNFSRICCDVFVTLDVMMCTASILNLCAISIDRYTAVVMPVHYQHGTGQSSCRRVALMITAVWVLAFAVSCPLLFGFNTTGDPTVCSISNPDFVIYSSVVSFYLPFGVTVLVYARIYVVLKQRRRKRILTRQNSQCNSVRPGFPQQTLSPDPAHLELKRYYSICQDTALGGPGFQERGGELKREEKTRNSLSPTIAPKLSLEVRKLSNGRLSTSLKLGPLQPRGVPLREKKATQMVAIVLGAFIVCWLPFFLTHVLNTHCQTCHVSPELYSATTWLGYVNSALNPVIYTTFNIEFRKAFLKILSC

SMILES: COc1ccccc1N1CCC2(CCN(CCCSc3nnc(-c4ccccc4)n3C)CC2)CC1 [Compound 15a]
- functional activity, adenylyl cyclase assay (D3R): partial agonist
- binding affinity at 5-HT2A receptor (5-HT2A receptor): low binding affinities
- binding affinity at 5-HT2c receptor (5-HT2c receptor): low binding affinities

SMILES: COc1ccccc1N1CCC2(CCN(CCCSc3nnc(-c4ccccc4)n3C)CC2)C1 [Compound 14]
- functional activity, adenylyl cyclase assay (D3R): low activity
- binding affinity at 5-HT2A receptor (5-HT2A receptor): low binding affinities
- binding affinity at 5-HT2c receptor (5-HT2c receptor): low binding affinities

SMILES: Cn1c(SCCCN2CCC3(CC2)CCN(c2ccc(F)cc2)CC3)nnc1-c1ccccc1 [Compound 15c]
- functional activity, adenylyl cyclase assay (D3R): low activity
- binding affinity at 5-HT2A receptor (5-HT2A receptor): low binding affinities
- binding affinity at 5-HT2c receptor (5-HT2c receptor): low binding affinities
